Molecules are shown by their SMILES. Activity calls are given as the source filed them. No cut-off for these calls is given here.

Drawing on ChEMBL document CHEMBL4334424, “The winding road of the uvaretin class of natural products: from total synthesis to bioactive agent discovery” (Medchemcomm, 2019), this text covers Activity and IC50 for four compounds.

One experiment deals with HCT-116. Briefly: Cytotoxicity against human HCT116 cells assessed as reduction in cell viability incubated for 72 hrs in presence of etoposide by alamar blue assay.
Settings: not given
The format is functional, cell-based. The essentials: (§1)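 Same combination format as the 6TP study, with the cytotoxic partner (doxorubicin, etoposide or paclitaxel) combined with test compound. Cells were at 4000/well (adherent) in 100 μL, 1% DMSO, for 72 h at 37 °C, 5% CO2, with Alamar Blue viability read-out. Combination index was derived by the Chou–Talalay protocol and reported as a median.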
On the technique in general: The colour change of resazurin is a common sign of viable cells or microbes.
As to `COc1cc(O)c(Cc2ccccc2O)c(O)c1C(=O)CCc1ccccc1` [UVARETIN], the result was inactive.

For a further experiment, the system named is A549. Put plainly: Cytotoxicity against human A549 cells assessed as reduction in cell viability incubated for 72 hrs by alamar blue assay. The format is functional, cell-based. The conditions noted are these: A549, 72 h. The essentials:
(§2)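 Adherent cells were seeded at 1500 cells/well in 384-well plates and allowed 2–3 h to attach. Compounds in DMSO, diluted in media over 31.6 nM–200 μM, were tested in triplicate for 72 h continuous exposure at 37 °C, 5% CO2. Alamar Blue was added for the final 3 h and fluorescence read (ex 560/em 590 nm). IC50 was fitted from ≥3 independent experiments.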
One may read the IC50 as the point on the concentration scale where inhibition reaches its midpoint. Consider `COCOc1cc(OC)cc(OC)c1C(C)=O`, for which the IC50 was 16.9 µM.

Consider `COc1cc(OC)c(C(=O)/C=C/c2ccccc2)c(O)c1Cc1ccccc1O`, for which the IC50 is 5.8 µM.

Turning to `COc1cc(O)c(C(C)=O)c(OC)c1` [XANTHOXYLIN], the IC50 was greater than 20 µM.

In the case of `COc1cc(O)c(Cc2ccccc2O)c(O)c1C(=O)CCc1ccccc1` [UVARETIN], the half-maximal inhibitory concentration (IC50) stood at 2.2 µM.

A further experiment concerns HCT-116. Put plainly: Cytotoxicity against human HCT116 cells assessed as reduction in cell viability incubated for 72 hrs by alamar blue assay. The format is functional, cell-based. The following applies: HCT-116, 72 h. An outline of the steps:
as §2
Consider `COCOc1cc(OC)cc(OC)c1C(C)=O`, for which the IC50 was greater than 20 µM.

Consider `COc1cc(OC)c(C(=O)/C=C/c2ccccc2)c(O)c1Cc1ccccc1O`, for which the half-maximal inhibitory concentration (IC50) is greater than 20 µM.

For the compound `COc1cc(O)c(C(C)=O)c(OC)c1` [XANTHOXYLIN], the IC50 is greater than 20 µM.

In the case of `COc1cc(O)c(Cc2ccccc2O)c(O)c1C(=O)CCc1ccccc1` [UVARETIN], the concentration for half-maximal inhibition (IC50) is greater than 20 µM.

In a further experiment the test system is HCT-116. Put plainly: Cytotoxicity against human HCT116 cells assessed as reduction in cell viability incubated for 72 hrs in presence of 6TP by alamar blue assay.
Settings: not given
The format is functional, cell-based. The essentials: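 Combination assay in 96-well plates with 100 μL final volume and 1% DMSO. Two test-compound concentrations were crossed with five 6TP concentrations, then cells were added (4000/well adherent, 7000/well suspension). Plates ran 72 h at 37 °C, 5% CO2, with Alamar Blue viability read-out and ≥3 independent experiments. Combination index was calculated by the Chou–Talalay method.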
For the compound `COc1cc(O)c(Cc2ccccc2O)c(O)c1C(=O)CCc1ccccc1` [UVARETIN], the outcome was inactive.

A further experiment concerns REH. Put plainly: Cytotoxicity against human REH cells assessed as reduction in cell viability incubated for 72 hrs by alamar blue assay. The format is functional, cell-based.
Settings: not given
An outline of the steps:
(§3)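 Suspension cells (2200/well, 384-well) were added directly onto compound in media with no attachment period. Compounds spanned 31.6 nM–200 μM in triplicate, with 72 h exposure at 37 °C, 5% CO2. Alamar Blue was added for the last 3 h and fluorescence read (ex 560/em 590 nm). IC50 came from ≥3 independent experiments.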
In the case of `COCOc1cc(OC)cc(OC)c1C(C)=O`, the IC50 is greater than 20 µM.

For `COc1cc(OC)c(C(=O)/C=C/c2ccccc2)c(O)c1Cc1ccccc1O`, the 50% inhibitory concentration (IC50) was determined as 9.7 µM.

For `COc1cc(O)c(C(C)=O)c(OC)c1` [XANTHOXYLIN], the IC50 is greater than 20 µM.

With `COc1cc(O)c(Cc2ccccc2O)c(O)c1C(=O)CCc1ccccc1` [UVARETIN], the half-maximal inhibitory concentration (IC50) worked out at 11.3 µM.

The next experiment has as its system HCT-116. Briefly: Cytotoxicity against human HCT116 cells assessed as reduction in cell viability incubated for 72 hrs in presence of doxorubicin by alamar blue assay. The format is functional, cell-based.
Settings: not given
An outline of the steps:
as §1
As for `COc1cc(O)c(Cc2ccccc2O)c(O)c1C(=O)CCc1ccccc1` [UVARETIN], the outcome was inactive.

The next experiment has as its system MIA PaCa-2. Put plainly: Cytotoxicity against human MIAPaCa2 cells assessed as reduction in cell viability incubated for 72 hrs by alamar blue assay. The format is functional, cell-based. The conditions noted are these: MIA PaCa-2, 72 h. An outline of the steps: as §2
`COCOc1cc(OC)cc(OC)c1C(C)=O`: the IC50 was greater than 20 µM.

As for `COc1cc(OC)c(C(=O)/C=C/c2ccccc2)c(O)c1Cc1ccccc1O`, the half-maximal inhibitory concentration (IC50) was greater than 20 µM.

Regarding `COc1cc(O)c(C(C)=O)c(OC)c1` [XANTHOXYLIN], the IC50 is greater than 20 µM.

For `COc1cc(O)c(Cc2ccccc2O)c(O)c1C(=O)CCc1ccccc1` [UVARETIN], the IC50 amounted to 2 µM.

For another experiment, the system named is U-937. Put plainly: Cytotoxicity against human U937 cells assessed as reduction in cell viability incubated for 72 hrs by alamar blue assay. The format is functional, cell-based. The conditions noted are these: U-937, 72 h. The essentials:
as §3
As to `COCOc1cc(OC)cc(OC)c1C(C)=O`, the IC50 was determined as 13.3 µM.

As for `COc1cc(OC)c(C(=O)/C=C/c2ccccc2)c(O)c1Cc1ccccc1O`, the IC50 worked out at 6.8 µM.

As to `COc1cc(O)c(C(C)=O)c(OC)c1` [XANTHOXYLIN], the IC50 is greater than 20 µM.

With `COc1cc(O)c(Cc2ccccc2O)c(O)c1C(=O)CCc1ccccc1` [UVARETIN], the half-inhibitory concentration (IC50) turned out to be 3.6 µM.

The test system of another experiment is HeLa. Put plainly: Cytotoxicity against human HeLa cells assessed as reduction in cell viability incubated for 72 hrs by alamar blue assay.
Settings: not given
The format is functional, cell-based. The essentials: as §2
Regarding `COCOc1cc(OC)cc(OC)c1C(C)=O`, the half-maximal inhibitory concentration (IC50) stood at 14 µM.

As to `COc1cc(OC)c(C(=O)/C=C/c2ccccc2)c(O)c1Cc1ccccc1O`, the IC50 came to 3.1 µM.

Take `COc1cc(O)c(C(C)=O)c(OC)c1` [XANTHOXYLIN]: the concentration for half-maximal inhibition (IC50) was 18.7 µM.

`COc1cc(O)c(Cc2ccccc2O)c(O)c1C(=O)CCc1ccccc1` [UVARETIN]: the IC50 was 3.7 µM.
